# High-throughput results: PubChem, Broad Institute
# Ecoli rRNA inh: inhibits bacterial ribosomal RNA function over humanized ribosomes. E. coli WT GFP vs humanized-ribosome RFP mutants, fluorescence, 24 h; hits give low values; DMSO median 0, no signal -100. GFP signal change (wild-type ribosome), % (no concentration beside the values). 1.6% of 350,000 active. AID 720706;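 active = significant combined selectivity score with lowered wild-type GFP, culture density cut under 30%, mutant RFP and density less affected; inactive = any of these conditions unmet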
# PglD inh: inhibitors of Campylobacter jejuni PglD acetyltransferase. inhibition, % at 12.5 µM. 0.098% of 360,000 active. AID 602405. purified PglD enzyme, DTNB colorimetric CoA detection; in the data active = inhibition above about 16%, passing the limit was not always enough
# HIV Env fusion: inhibitors of HIV Env-mediated cell fusion. inhibition, % at 12.3 µM. HeLa-JRFL Env/CEM21 cell fusion, luciferase. AID 651610. 1.1% of 360,000 active;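 active = mean replicate inhibition score of at least 50 and every replicate individually at or above 50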;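 note: 0% = plate neutral controls and 100% = maraviroc near 300 nM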
# DENV2 CPE rescue: inhibitors of DENV2 cytopathic effect; DENV2-infected cells, cytopathic effect rescue, plate reader; CPE inhibition, % at 9.99 µM; AID 651640; 1.7% of 350,000 active; in the data active = CPE inhibition above about 20%, passing the limit was not always enough; tested in BHK-21 cells;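 note: 0% = median of neutral control wells and 100% = median of positive control wells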
# PGC1a acetyl inh: modulators of PGC1a acetylation. U2OS PGC1a acetylation, AlphaScreen anti-acetyl-lysine; with virally co-expressed GCN5 acetyltransferase. inhibition, % at 15.6 µM. 0.17% of 350,000 active. AID 651687;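 active = every replicate shows inhibition of at least 40%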;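 note: 0% = neutral control wells and 100% = positive control wells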
# FN deposit inh: fibronectin deposition inhibition; AH1F fibroblasts, Alexa488-fibronectin deposition fluorescence, overnight; inhibition, % at 12.6 µM; 0.086% of 350,000 active;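 active = mean inhibition across replicates of 30% or more, regardless of how many single replicates reach that level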;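 note: positive control wells lacked labelled fibronectin entirely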
#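 Test system: AH1F fibroblast monolayer depositing Alexa488-labelled fibronectin into matrix. Input: 10000 cells per well. Technique: fluorescence, ex 485 nm, em 525 nm. Buffer or medium: DMEM plus 2% serum, read in PBS. Timing: 1 h cell adhesion before compound, then overnight fibronectin incubation. Compound: single dose, pinned. Read-out basis: inhibition from reduced deposited-fibronectin fluorescence.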
# * hit, by the source's call; u = inconclusive; x = not tested or not shown; ! = a repeat was not active; [ ] = another dose, or the depositor's remark. A selection: hits, their analogues and other compounds. The true share with any hit is near 3.5%.
SMILES,Ecoli rRNA inh,PglD inh,HIV Env fusion,DENV2 CPE rescue,PGC1a acetyl inh,FN deposit inh
CC(=O)Nc1sc2c(c1-c1nc3ccccc3s1)CN(C(C)C)CC2,-53,2,u,3,52*,2
Cc1ccc2cc(C#N)c(NCCNC(=O)C3CCC3)nc2c1C,x,3,106*,x,-4,-20
Cc1ccc(NC(=O)CCc2c(C)nn(-c3ccc(N4CCCCC4)nn3)c2C)cc1,-25*,2,-17,4,x,-7
C[C@@H]1CCCCO[C@@H](CN(C)C(=O)c2ccncc2)[C@@H](C)CN([C@H](C)CO)C(=O)c2cc(NC(=O)NC3CCCCC3)ccc2O1,-9,1,5[16.7 µM],27*,-1,x
C[C@H]1CCCCO[C@H](CN(C)C(=O)C2CCCCC2)[C@@H](C)CN([C@@H](C)CO)C(=O)c2cc(NC(=O)Nc3cccc4ccccc34)ccc2O1,3,-2,36[16.7 µM],-4,-11,x
CC(C)(C)N1C(=O)[C@H]2[C@@H](c3ccc(Br)cc3)N3C(=O)N(c4ccccc4)C(=O)[C@@]3(Cc3ccccc3)[C@H]2C1=O,4,5,68*,-2,x,-12
CCN(C[C@H]1N[C@@](C)(C(=O)OC)[C@H]2C(=O)N(Cc3ccccc3)C(=O)[C@@H]12)S(=O)(=O)c1ccc(C)cc1,-21*,-1,69*,-2,x,-1
Cc1sc2ncnc(N3CCCC(C)C3)c2c1C (centres undefined),-28*,0,17,13,2,3
COc1cc(NC(=O)[C@@H](Cc2ccccc2)NC(=O)[C@H]2O[C@@H](n3ccc(=O)[nH]c3=O)[C@H](O)[C@@H]2O)cc(OC)c1OC,13,x,18,43*,x,6
CO[C@@H]1CN(C)C(=O)c2cc(NC(=O)C3CC3)ccc2OC[C@@H](C)N(C(=O)C2CCOCC2)C[C@H]1C,3,-1,1[16.7 µM],-8,-10,-1
C=CCNc1nc(Nc2ccc([N+](=O)[O-])cc2)nc(OCC)n1,x,x,6,-1,x,-2
CCOC(=O)[C@]12CCCC=C1N(CCC1=CCCCC1)C(=O)[C@H](CC(=O)NCc1cccc(C(F)(F)F)c1)C2,x,x,25,14,x,9
CCOc1cccc(-c2c(C(=O)N/N=C/c3ccc(Br)cc3)nnn2-c2nonc2N)c1,-11,-3,9,47*,21,5
COCC(=O)Nc1ccc2c(c1)C(=O)N(C)[C@H]1CC[C@H](CC(=O)NCc3cccc(F)c3)O[C@@H]1CO2,2,x,x,-19,5,-18
CCOc1ccc(/C=N/NC(=O)c2[nH]ncc2Br)c(O)c1,-34*,x,-314,0,20,6
O=C(COC(=O)C1CC(=O)N(Cc2ccco2)C1)Nc1ccc(F)cc1F (centres undefined),10,3,x,74*,x,-2
CC(=O)N(c1cccc(C)c1)S(=O)(=O)c1ccc(Cl)cc1,1,8,-15,1,53*,x
Cc1cccc(C(=O)Nc2scc(-c3ccc(Br)cc3)c2C(=O)O)c1,5,-2,2,-7,-1,0
O=C1C=C(N2CCOCC2)c2cccc3cccc1c23,-16,0,27,7,12,3
O=c1c(/C=N/O)c(Nc2ccccc2)nc2ccccn12,-20*,-2,x,1,4,x
Cc1ccc(C(=O)N/N=C\c2ccc(OC(=O)c3cccc(F)c3)cc2)cn1,7,3,5,11,x,-4
Cc1cc(C)cc(NC(=O)c2ccc(CN3CCc4ccccc4C3)cc2)c1,-16,7,10,u,x,4
COc1cccc(S(=O)(=O)Nc2ccc3c(c2)C(=O)N(C)C[C@@H](OC)[C@@H](C)CN(Cc2ccccc2F)[C@H](C)CO3)c1,-5,-1,x,18,0,-2
COc1cc(NC(=O)c2cccc3c2C(=O)N(C2CCCCC2)C3)cc(OC)c1OC,-41*,0,40,5,9,0
COCC(=O)Nc1ccc2c(c1)[C@@H]1C[C@H](CC(=O)OC)O[C@H](CO)[C@@H]1O2,27,-4,0,28*!,0,-1
SMILES,Ecoli rRNA inh,PglD inh,HIV Env fusion,DENV2 CPE rescue,PGC1a acetyl inh,FN deposit inh
Cc1ccc(CC2C(=O)N(c3ccccc3)C(=O)C2C)cc1 (centres undefined),-4,1,3,-1,x,-3
O=C(C[C@@H]1CC[C@H](NC(=O)c2ccc3c(c2)OCO3)[C@@H](CO)O1)NCc1ccc(F)cc1,-1,6,-13[16.7 µM],32*!,-11,2
CC(=O)N(C)C[C@H]1Oc2cc(Br)ccc2S(=O)(=O)N([C@H](C)CO)C[C@H]1C,0,-4,-17[16.7 µM],-4,6,-1
O=S(=O)(c1cccs1)N1CCC(CO)(Cc2cccc(F)c2)CC1,-23*,x,-2,6,x,x
CCCc1cc(=O)oc2c3c(cc(OCC(=O)N4CCC(C(=O)O)CC4)c12)OC(C)(C)CC3,-15,-2,x,-4,5,x
C[C@@H]1CC=C[C@@H]2[C@H]1C(=O)N(Cc1ccccc1)[C@H]2c1ccccc1Br,-15,-4,3,8,-5,0
O=C(O)c1cccc(-c2csc(C(O)c3ccc(F)c(F)c3)n2)c1 (centres undefined),-4,8,-14,41*,-34,x
C[C@H](CCC(=O)O)[C@H]1CC[C@H]2[C@@H]3CC[C@@H]4C[C@H](O)CC[C@]4(C)[C@H]3C[C@H](O)[C@]12C,-14,-1,27,30*!,9,-4
O=C1NC[C@@H](CCCCN2C[C@H](Cc3ccc(O)cc3)N(CCC3CCCCC3)C(=O)C2=O)N(CCc2ccc(O)cc2)C1=O,-19,x,-29,11,x,18
Cc1ccccc1NCC(=O)Nc1cc(S(=O)(=O)N2CCCCC2)ccc1C,6,-2,4,-5,1,-2
COc1ccc([C@@H]2[C@@H]3C(=O)N(C(C)(C)C)C(=O)[C@@H]3[C@]3(C)C(=O)N(c4cccc(C)c4)C(=O)N23)cc1,-17,3,36,-3,2,x
CC(OC(=O)/C=C/c1cccc(Cl)c1)C(=O)NC1CCCCC1C (centres undefined),13,-1,-18,91*,x,-12
Oc1ccccc1C=NNC(=S)NC1CC2C=CC1C2 (centres undefined),-57,0,-105,-2,4,12
C[C@H]1CN([C@@H](C)CO)C(=O)c2cc(NC(=O)C3CC3)ccc2O[C@@H]1CN(C)C(=O)Nc1ccc(C(F)(F)F)cc1,4,1,x,-8,8,x
Cc1ccccc1-c1ccc2c(c1)O[C@@H](CN(C)C(=O)C1CC1)[C@H](C)CN([C@@H](C)CO)S2(=O)=O,-8,-12,-46[16.7 µM],2,6,0
CCC(=O)N1C[C@H](C)[C@@H](OC)CN(C)C(=O)c2cc(NC(=O)c3ccc(F)cc3)ccc2OC[C@@H]1C,0,-2,28[16.7 µM],-5,11,-11
C[C@@H]1CCCCO[C@@H](CN(C)Cc2ccc(Cl)c(Cl)c2)[C@H](C)CN([C@@H](C)CO)C(=O)c2cc(NC(=O)Nc3ccccc3)ccc2O1,1,-1,20[16.7 µM],32*,-46,-7
COc1cccc(CNC(=O)C[C@@H]2CC[C@@H]3[C@@H](COc4ccc(NS(=O)(=O)c5ccccc5F)cc4C(=O)N3C)O2)c1,3,0,-16[16.7 µM],6,-3,-8
